Molecules are shown by their SMILES. ≈ marks a conversion by molar mass, not a printed value.

Common to all, as to type: functional
Experiment [1] has as its system Mus musculus. Kind of experiment: In vivo antitumor activity was measured in mice (P388 leukemia)at dose 100 mg/kg after intraperitoneal administration. The method in brief: (§1)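 Groups of six CDF1 mice inoculated ip with 10⁶ P388 leukemia cells; ip drug treatment begun 24 h after inoculation, listed dose given once a day for 1 and 5 days. Endpoint: median survival time of treated group divided by that of tumor controls ×100 (% T/C).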

For experiment [2], the system named is KB. Kind of experiment: In vitro inhibitory activity against growth of KB cells derived from human epidermoid carcinoma of the mouth. The conditions noted are these: for IC50: Homo sapiens, KB, read-out: ID50 (the source's name). The method in brief: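 KB human epidermoid carcinoma cells grown at 37 °C in 5% CO2–95% air and seeded at 2100 cells/cm². After 24 h the medium was changed and graded drug (0.3–100 µg/mL) added, two dishes per concentration. After 48 h of exposure, cells were trypsinized and counted by Coulter counter. IC50 was read from a plot of log concentration vs. growth rate (% of control).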

Experiment [3] deals with Mus musculus. Briefly: In vivo antitumor activity was measured in mice (P388 leukemia)at dose 200 mg/kg after intraperitoneal administration. Summed up:
as §1

Experiment [4] deals with Mus musculus. Briefly: In vivo antitumor activity was measured in mice (P388 leukemia) at dose 50 mg/kg after intraperitoneal administration. Summed up:
(§2)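 Groups of six CDF1 mice were inoculated ip with 10⁶ P388 leukemia cells. Ip drug dosing began 24 h later, given once daily for 1 and 5 days. %T/C = median survival time of the treated group ÷ median survival time of the tumor control group × 100.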

For experiment [5], the system named is Mus musculus. Briefly: In vivo antitumor activity was measured in mice (P388 leukemia) at dose 400 mg/kg after intraperitoneal administration. The method in brief:
as §2

For experiment [6], the system named is Mus musculus. Kind of experiment: In vivo antitumor activity was measured in mice (P388 leukemia) at dose 100 mg/kg after intraperitoneal administration. Summed up: as §2
For experiment [7], the system named is Mus musculus. Briefly: In vivo antitumor activity was measured in mice (P388 leukemia) at dose 200 mg/kg after intraperitoneal administration. Summed up:
as §2

The subject of experiment [8] is Mus musculus. Briefly: In vivo antitumor activity was measured in mice (P388 leukemia) at dose 5 mg/kg after intraperitoneal administration. The method in brief: as §2
In experiment [9] the test system is Mus musculus. Kind of experiment: In vivo antitumor activity was measured in mice (P388 leukemia) at dose 10 mg/kg after intraperitoneal administration. Summed up: as §2
In experiment [10] the test system is Mus musculus. Briefly: In vivo antitumor activity was measured in mice (P388 leukemia) at dose 2.5 mg/kg after intraperitoneal administration. Summed up: as §2
The test system of experiment [11] is Mus musculus. Briefly: In vivo antitumor activity was measured in mice (P388 leukemia) at dose 0.6 mg/kg after intraperitoneal administration. Summed up: as §2
The test system of experiment [12] is Mus musculus. Kind of experiment: In vivo antitumor activity was measured in mice (P388 leukemia) at dose 1.3 mg/kg after intraperitoneal administration. The method in brief:
as §2

Experiment [13] has as its system Mus musculus. Briefly: In vivo antitumor activity was measured in mice (P388 leukemia) at dose 1 mg/kg after intraperitoneal administration. Summed up:
as §2

Experiment [14] deals with Mus musculus. Kind of experiment: In vivo antitumor activity was measured in mice (P388 leukemia) at dose 0.3 mg/kg after intraperitoneal administration. Summed up:
as §2

The test system of experiment [15] is Mus musculus. Kind of experiment: In vivo antitumor activity was measured in mice (P388 leukemia) at dose 0.5 mg/kg after intraperitoneal administration. Summed up:
as §2

Experiment [16] has as its system Mus musculus. Briefly: In vivo antitumor activity was measured in mice (P388 leukemia) at dose 20 mg/kg after intraperitoneal administration. Summed up:
as §2

Experiment [17] has as its system Mus musculus. Kind of experiment: IIn vivo %T/C was measured in mice (P388 leukemia) at dose 10 mg/kg after intraperitoneal administration. Summed up:
as §2

Take `CC(C)c1cccc(=O)c(O)c1` [HINOKITIOL]: the T/C in experiment [1] is on record as 100%; in experiment [3], 62%; in experiment [4], 103%; in experiment [5], 0%. Also, the ID50 in [2] stood at 3.6 µM. The IC50 in experiment [2] came to 0.5 mg/L (≈ 3.04 µM).
In the case of `CC(C)c1ccc(Cc2ccccc2)c(O)c(=O)c1`, in [2], the ID50 amounted to 2 µM and the IC50 was determined as 0.5 mg/L (≈ 1.97 µM). The T/C in experiment [6] was 94%. Moreover, the T/C in [5] is given as 88%.
In turn, `C/C=C/C(OCC)c1ccc(C(C)C)cc(=O)c1O` (stereo not given) registered an ID50 in [2] of 4.5 µM. For the same compound, the IC50 in [2] worked out at 1.2 mg/L (≈ 4.57 µM). The T/C worked out at 116% in [7], 101% in experiment [6] and 115% in experiment [5].
Consider `CCOC(c1ccc(OC)cc1)c1ccc(C(C)C)cc(=O)c1O` (stereo not given), for which the ID50 in [2] came to 1.5 µM. In addition, the IC50 in experiment [2] is 0.5 mg/L (≈ 1.52 µM). For the same compound, the T/C in experiment [7] is 128%; in experiment [5], 140%.
On to `CCOC(c1ccc(C)cc1)c1ccc(C(C)C)cc(=O)c1O` (stereo not given), for which, in experiment [2], the ID50 was 9.9 µM and the IC50 is 6.2 mg/L (≈ 19.8 µM). The compound also came in with a T/C in experiment [7] of 105%. Also, the T/C in experiment [6] stood at 105%.
Take `Cc1ccc(C(c2ccc(C(C)C)cc(=O)c2O)c2ccc(C(C)C)cc(=O)c2O)cc1`: in [2], the ID50 was 3.4 µM and the IC50 turned out to be 1.5 mg/L (≈ 3.48 µM). Besides, the T/C in [8] amounted to 147%.
In experiment [2], `COc1cc(C(C)C)cccc1=O` displayed an ID50 of 278 µM. For the same compound, the IC50 in experiment [2] is 49.5 mg/L (≈ 278 µM). Besides, the results for the T/C in experiment [7], in experiment [6] and in experiment [4] were 0%, 108% and 106%, respectively.
Take `O=c1ccccc(C2OCCc3ccccc32)c1O` (stereo not given): in [2], the ID50 is 1.6 µM. In experiment [2], the IC50 was found to be 0.5 mg/L (≈ 1.97 µM). In addition, the T/C in experiment [7] is reported as 96%; in [6] it was 104%; in [5] it was 0%.
On to `CC(C)c1ccc(C(c2ccc(N(C)C)cc2)c2ccc(C(C)C)cc(=O)c2O)c(O)c(=O)c1`, for which, in experiment [2], the ID50 was 1.5 µM and the IC50 came out at 0.7 mg/L (≈ 1.52 µM). Moreover, the T/C in experiment [8] is given as 173%. The T/C in experiment [9] came out at 177%.
Turning to `CC(C)c1ccc(C2OCCc3ccccc32)c(O)c(=O)c1` (stereo not given), the ID50 in [2] worked out at 1.7 µM. Moreover, the IC50 in experiment [2] was found to be 0.5 mg/L (≈ 1.69 µM). The T/C in experiment [7] turned out to be 126%; in experiment [6], 127%; in [4] it was 128%; in [5] it was 108%.
As to `COc1ccc(C(c2ccc(C(C)C)cc(=O)c2O)c2ccc(C(C)C)cc(=O)c2O)cc1`, in [2], the ID50 was 1.1 µM and the IC50 was found to be 0.5 mg/L (≈ 1.12 µM). The compound also returned a T/C in [10] of 134%. The compound further returned a T/C in experiment [11] of 127%.
Take `CC(C)c1ccc(C(c2ccc(Cl)cc2)c2ccc(C(C)C)cc(=O)c2O)c(O)c(=O)c1`: in experiment [2], the ID50 turned out to be 4.4 µM and the IC50 is 2 mg/L (≈ 4.43 µM). Further, the T/C in [8] is 141%.
In the case of `CCOC(/C=C/c1ccccc1)c1ccc(C(C)C)cc(=O)c1O` (stereo not given), the T/C in [7] was determined as 100%; in experiment [6] it was 112%; in experiment [5], 0%.
Compound `COc1c(C2OCCc3ccccc32)ccc(C(C)C)cc1=O` (stereo not given) displayed an ID50 in experiment [2] of 58 µM. For the same compound, the IC50 in experiment [2] is 18 mg/L (≈ 58 µM). The T/C stood at 88% in experiment [7], 93% in experiment [6] and 98% in experiment [5].
In experiment [2], `CCOC(c1ccc(N(C)C)cc1)c1ccc(C(C)C)cc(=O)c1O` (stereo not given) yielded an ID50 of 1.7 µM. Besides, in experiment [2], the IC50 was 0.6 mg/L (≈ 1.76 µM). Further, the values for the T/C in experiment [7] and in experiment [5] were 128% and 0%, respectively.
In the case of `CC(C)c1ccc(C(c2ccccc2)c2ccc(C(C)C)cc(=O)c2O)c(O)c(=O)c1`, in experiment [2], the ID50 is 0.7 µM and the IC50 amounted to 0.3 mg/L (≈ 0.72 µM). Further, in experiment [12], the T/C worked out at 132%. Besides, the T/C in experiment [10] amounted to 150%.
Consider `COc1cc2c(c(OC)c1OC)-c1ccc(OC)c(=O)cc1[C@@H](NC(C)=O)CC2` [COLCHICINE], for which the T/C in [13] was 166%; in experiment [14] it was 142%; in [15] it was 160%. In addition, the ID50 in [2] stood at 6 µM. Further, the IC50 in experiment [2] was 2.2 mg/L (≈ 5.51 µM).
As for `COc1ccccc1C(c1ccc(C(C)C)cc(=O)c1O)c1ccc(C(C)C)cc(=O)c1O`, the T/C in experiment [16] came out at 0%; in experiment [8], 151%; in experiment [17], 162%.
With `CCOC(c1ccc(Cl)cc1)c1ccc(C(C)C)cc(=O)c1O` (stereo not given), in experiment [2], the ID50 worked out at 0.9 µM. In experiment [2], the IC50 was 0.3 mg/L (≈ 0.901 µM). The T/C in experiment [7] was 109%; in experiment [6] it was 99%; in experiment [5], 0%.
As to `COc1ccc(C(c2cc(C(C)C)ccc(=O)c2O)c2cc(C(C)C)ccc(=O)c2O)cc1`, in [2], the ID50 is 0.6 µM and the IC50 was 0.3 mg/L (≈ 0.672 µM). In [8], the T/C amounted to 156%.
Turning to `CCOC(c1ccccc1)c1ccc(C(C)C)cc(=O)c1O` (stereo not given), in [2], the ID50 was 1 µM and the IC50 was found to be 0.3 mg/L (≈ 1.01 µM). The T/C in experiment [6] was determined as 102%. The compound further yielded a T/C in experiment [5] of 0%.
`CC(C)c1ccc(C(c2ccccc2)c2ccccc2)c(O)c(=O)c1`: in experiment [2], the ID50 worked out at 4.2 µM and the IC50 was 1.4 mg/L (≈ 4.24 µM). In experiment [6], this compound yielded a T/C of 119%.
As to `COc1cccc(C(c2ccc(C(C)C)cc(=O)c2O)c2ccc(C(C)C)cc(=O)c2O)c1`, the ID50 in [2] came to 2.4 µM. The IC50 in experiment [2] was 1.1 mg/L (≈ 2.46 µM). The T/C in experiment [8] was determined as 134%; in [9], 134%; in experiment [10] it was 142%.
`COc1ccc(C(c2ccc(C(C)C)cc(=O)c2O)c2ccc(C(C)C)cc(=O)c2O)cc1OC`: the ID50 in [2] was found to be 0.6 µM. For the same compound, the IC50 in [2] was 0.3 mg/L (≈ 0.629 µM). The T/C is 156% in experiment [8], 158% in experiment [9] and 137% in experiment [10].
`COc1cc(C(C)C)ccc(C2OCCc3ccccc32)c1=O` (stereo not given): the ID50 in experiment [2] was 93 µM. Further, the IC50 in experiment [2] stood at 29 mg/L (≈ 93.4 µM). For the same compound, the T/C stood at 94% in experiment [7], 92% in experiment [6] and 98% in experiment [5].
In the case of `Cc1ccccc1C(c1ccc(C(C)C)cc(=O)c1O)c1ccc(C(C)C)cc(=O)c1O`, the T/C in [16] amounted to 158%; in experiment [8] it was 156%; in [10], 137%.

By T/C is commonly meant the ratio of treated to control.
